# Measured values from ChEMBL document CHEMBL1125359, “omega-[(4,6-Diphenyl-2-pyridyl)oxy]alkanoic acid derivatives: a new family of potent and orally active LTB4 antagonists” (J Med Chem, 1992).
# Legend:
# [1] = molecular target: T1, Leukotriene B4 receptor 1 (Homo sapiens, UniProt Q15722); experiment: Inhibition of LTB4-induced elastase release in human polymorphonuclear leukocytes; type: functional, cell-based
# [2] = molecular target: T1, Leukotriene B4 receptor 1; experiment: Inhibition of [3H]-LTB4 binding to Leukotriene B4 receptor in the human polymorphonuclear leukocytes.
# How it was run: (§1)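 PMNs from normal donors' peripheral blood, isolated by dextran T500 sedimentation, Ficoll-Hypaque centrifugation and hypotonic lysis. Cells incubated with 0.5 nM [3H]LTB4 (173 Ci/mmol) for 15 min at 0 °C across a range of compound concentrations. Percent inhibition of specific binding measured; IC50 derived graphically, mean of three replicates, mostly on one cell preparation.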
# [3] = molecular target: T1, Leukotriene B4 receptor 1; experiment: Inhibition of [3H]LTB4 binding to Leukotriene B4 receptor of human polymorphonuclear leukocytes; how it was run: as §1
# [4] = molecular target: Leukotriene B4 receptor 1 (Cavia porcellus); experiment: Inhibition of [3H]LTB4 binding to Leukotriene B4 receptor in the guinea pig spleen membranes.
# T1 sequence (Q15722 whole entry): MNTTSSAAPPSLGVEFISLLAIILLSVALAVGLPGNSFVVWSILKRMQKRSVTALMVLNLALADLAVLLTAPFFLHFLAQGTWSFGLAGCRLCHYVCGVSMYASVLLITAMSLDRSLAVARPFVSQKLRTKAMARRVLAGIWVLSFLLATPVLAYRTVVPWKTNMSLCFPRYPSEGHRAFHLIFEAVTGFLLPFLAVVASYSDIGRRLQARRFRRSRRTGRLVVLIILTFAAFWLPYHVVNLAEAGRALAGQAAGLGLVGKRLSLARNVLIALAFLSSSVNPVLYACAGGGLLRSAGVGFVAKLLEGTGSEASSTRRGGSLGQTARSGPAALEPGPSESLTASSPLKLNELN
SMILES,IC50 [1] [nM],IC50 [2] [nM],IC50 [3] [nM],IC50 [4] [nM]
NC(=O)CCCCCOc1cc(-c2ccccc2)cc(-c2ccccc2)n1,–,150,–,–
CC(CCCCOc1cc(-c2ccc3c(c2)OCO3)cc(-c2ccccc2Cl)n1)C(=O)O (centres undefined),12,12,–,–
O=C(O)CCCCOc1cc(-c2ccccc2)cc(-c2ccccc2)n1,20000,300,–,–
CC(CCCCOc1cc(-c2ccc3c(c2)OCO3)cc(-c2ccccc2)n1)C(=O)O (centres undefined),120,6.6,–,–
COC(=O)CCCCCOc1cc(-c2ccccc2)cc(-c2ccccc2)n1,1000,100,–,–
CC(C)(CCCCOc1cc(-c2ccccc2)cc(-c2ccccc2)n1)c1nnn[nH]1,8,20,–,–
CC(CCCCOc1cc(-c2ccccc2)cc(-c2ccccc2Cl)n1)C(=O)O (centres undefined),40,–,6,–
COc1ccc(/C=C/CCCCOc2ccc(C(=O)c3cccc(C(=O)O)c3)cc2CCC(=O)O)cc1,1000,–,–,2

# Next, values leading:
IC50 [1] [nM],IC50 [2] [nM],IC50 [3] [nM],IC50 [4] [nM],SMILES
2500,15,–,–,O=C(O)CCCCCCOc1cc(-c2ccccc2)cc(-c2ccccc2)n1
100,60,–,–,CC(C)(CCCCCCOc1cc(-c2ccccc2)cc(-c2ccccc2)n1)C(=O)O
15,9.5,–,–,CC(C)(CCCCOc1cc(-c2ccc(N)cc2)cc(-c2ccccc2)n1)C(=O)O
2000,30,–,–,O=C(O)CCCCCOc1cc(-c2ccccc2)cc(-c2ccccc2)n1
22,30,–,–,CC(CCCCOc1cc(-c2ccccc2)cc(-c2ccccc2)n1)C(=O)O (centres undefined)
–,600,–,–,O=C(O)CCCCCOc1cc(-c2ccc([N+](=O)[O-])cc2)cc(-c2ccccc2)n1
2000,6,–,–,O=C(O)CCCCCOc1cc(-c2ccc3c(c2)OCO3)cc(-c2ccccc2)n1
> 10000,30,–,–,O=C(O)CCCCCOc1cc(-c2ccccc2)cc(-c2ccc(F)cc2)n1
> 10000,–,–,–,O=C(O)CCCCCOc1cc(-c2ccc(NC(=O)C(F)(F)F)cc2)cc(-c2ccccc2)n1
> 10000,–,–,–,O=C(O)CCCCCOc1cc(-c2ccccc2Cl)cc(-c2ccccc2)n1
70,18,–,–,CC(CCCCOc1cc(-c2ccccc2)cc(-c2ccccc2F)n1)C(=O)O (centres undefined)
